Rows were chosen to be rich in hits. Some 2.3% of all compounds tested hit in one or more screens of this group.
V1R ag counter: agonists of human V1a receptor, primary screen, counter-screen for OXTR agonist project, fluorescence, CHO-V1R cells | Fluo-8 calcium fluorescence, agonist mode; 0% DMSO, 100% 3 nM vasopressin | 320,000 compounds, 0.25% hits | AID 2797, 2010 | activation, % at 3 µM | Vasopressin V1a receptor (Homo sapiens), P37288;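 active = activation above the mean activation of all tested compounds plus 3 SD, per screening run, cut at about 20% in these data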;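 note: signal is peak over basal fluorescence ratio across a 100 second FLIPR read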
TAAR1 ag: human TAAR1 agonists, primary screen, Fluo-8 calcium fluorescence, CHO RD-HGA16 cells | Trace amine-associated receptor 1 (Homo sapiens), Q96RJ0 | activation, % at 3 µM | 360,000 compounds, 0.99% hits | vehicle wells 0%, saturating PEA agonist 100%;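 active = activation above the mean activation of all test compounds in the run plus 3 SD, cut at about 38% in these data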
Target sequence (Q96RJ0 whole entry, looked up): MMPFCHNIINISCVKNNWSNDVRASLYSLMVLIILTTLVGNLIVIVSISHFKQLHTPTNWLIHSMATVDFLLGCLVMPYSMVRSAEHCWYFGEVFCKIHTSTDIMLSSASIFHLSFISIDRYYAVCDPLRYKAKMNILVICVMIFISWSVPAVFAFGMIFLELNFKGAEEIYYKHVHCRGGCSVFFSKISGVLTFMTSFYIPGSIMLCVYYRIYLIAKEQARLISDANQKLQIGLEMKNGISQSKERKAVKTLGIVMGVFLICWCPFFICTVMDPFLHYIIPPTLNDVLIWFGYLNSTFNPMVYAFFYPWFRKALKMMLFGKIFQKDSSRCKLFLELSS
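Benchmarks: low control DMSO, high control PEA (EC100); System: CHO RD-HGA16 cells carrying human TAAR1 plus Gα16; Detection: Fluo-8 fluorescence, 5 s baseline then 140 s kinetic read; Schedule: 17-24 h plating, Fluo-8 75 min 37 °C, 30 min RT; Read-out basis: % activation from peak over basal fluorescence ratio, DMSO-to-PEA scaled.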
TAAR1 antag: human TAAR1 antagonists, primary screen, Fluo-8 calcium fluorescence, CHO RD-HGA16 cells; antagonist; inhibition, % at 3 µM; 360,000 compounds, 1.5% hits; AID 624466, 2012;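 active = inhibition above a per-plate cutoff, the mean inhibition of test compounds on that plate plus 3 SD, cut at about 49% in these data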;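 note: 0% = DMSO plus EC80 beta-PEA response and 100% = DMSO alone without agonist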
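Test system: hTAAR1-expressing CHO RD-HGA16 cells, Gα16-coupled; Probe or stimulus: EC80 β-phenethylamine stimulus; Compound dosing: single nominal final test compound concentration of 3 µM; Timing: 140 s kinetic read after compound, 140 s after agonist; Signal: Fluo-8 calcium-sensitive fluorescence; Measure: % inhibition of agonist calcium response; Controls: DMSO and EC80 PEA controls.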
OXTR potentiate: human OXTR potentiators, primary screen, fluorescence, CHO-OTR cells, Fluo-8 calcium; Oxytocin receptor (Homo sapiens), P30559; activation, % at 3 µM; Fluo-8 calcium fluorescence, potentiator mode; 0% = oxytocin EC15, 100% = EC100; 320,000 compounds, 0.061% hits;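 active = activation above that plate's cutoff, the mean activation of tested compounds plus 3 SD, cut at about 6.6% in these data, passing the limit was not always enough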;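 note: 100% uses oxytocin at 75 nM as the full agonist control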
Target sequence (P30559 whole entry, looked up): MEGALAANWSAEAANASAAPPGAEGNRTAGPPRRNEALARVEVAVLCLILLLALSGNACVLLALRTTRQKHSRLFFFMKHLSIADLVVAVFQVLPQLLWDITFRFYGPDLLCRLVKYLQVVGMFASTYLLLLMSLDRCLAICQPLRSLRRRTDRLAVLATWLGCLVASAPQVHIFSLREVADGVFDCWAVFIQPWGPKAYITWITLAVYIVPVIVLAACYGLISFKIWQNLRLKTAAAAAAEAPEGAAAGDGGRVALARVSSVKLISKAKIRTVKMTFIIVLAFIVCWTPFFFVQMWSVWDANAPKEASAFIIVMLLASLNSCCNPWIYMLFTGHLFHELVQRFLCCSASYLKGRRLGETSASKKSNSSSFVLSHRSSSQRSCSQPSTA
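Material: CHO-OTR cells, human receptor; compound dosing: single dose, 3.0 µM nominal final compound concentration; schedule: 6 min compound pre-incubation at room temperature, 100 s kinetic read; measured by: kinetic Fluo-8 calcium fluorescence; read-out basis: % activation vs EC15 and EC100 oxytocin; controls: EC15 oxytocin alone as 0%, 75 nM oxytocin as 100%; replicates: singlicate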
OXTR agonist: human OXTR agonists, primary screen, fluorescence, CHO-OTR cells, Fluo-8 calcium | Oxytocin receptor (Homo sapiens), P30559 | Fluo-8 calcium fluorescence; normalized: DMSO 0%, oxytocin 100% | activation, % at 3 µM | 320,000 compounds, 0.32% hits | AID 2435, 2010;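 active = activation above the mean of all tested compounds plus 3 SD, cutoff set per screening run, cut at about 20% in these data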;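 note: peak over basal fluorescence ratio from a 100 s FLIPR kinetic read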
TAAR1 ag confirm: human TAAR1 agonists, retest of hits, confirmation, Fluo-8 calcium fluorescence, CHO RD-HGA16 cells. 2,400 compounds, 82% hits. scaled: DMSO 0%, maximal phenethylamine 100%. shares compounds with TAAR1 ag. activation, % at 3 µM;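 active = activation above a cutoff set at the run's mean compound activation plus 3 SD, cut at about 39% in these data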
Ga16 nonsel ag: nonselective calcium mobilization agonists, CHO-Ga16 cells, counter-screen for hTAAR1 agonist project, cell-based, fluorescence, CHO-Ga16 parental line. activation, % at 3 µM. 2,400 compounds, 50% hits. Fluo-8 calcium fluorescence; normalized to maximal ATP response, DMSO zero. shares compounds with TAAR1 ag;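 active = activation above the run cutoff, the mean activation over all tested wells plus 3 SD, cut at about 12% in these data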;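 note: 0% = DMSO wells and 100% = maximal ATP response on the peak over basal ratio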
TAAR1 desens: TAAR1 desensitization by agonist hits, confirmation, counter-screen for TAAR1 agonist project, cell-based, fluorescence, tachyphylaxis | AID 651951, 2012 | inhibition, % at 3 µM | 2,400 compounds, 46% hits | CHO RD-HGA16 hTAAR1, Fluo-8 calcium, beta-PEA response inhibition | shares compounds with TAAR1 ag;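 active = inhibition above the run cutoff, the mean inhibition of all test compounds plus 3 SD, cut at about 49% in these data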;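 note: beta-PEA stimulus applied at its EC80; loss of beta-PEA calcium signal after compound pretreatment read as receptor desensitization; 0% = DMSO with beta-PEA at EC80 and 100% = DMSO alone without agonist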
Ga16 nonsel ant: inhibition of ATP-evoked calcium response in CHO-Ga16 cells, counter-screen for TAAR1 agonist project, cell-based, fluorescence; shares compounds with TAAR1 ag; CHO-Ga16 ATP-induced calcium, Fluo-8 fluorescence; inhibition, % at 3 µM; 2,400 compounds, 39% hits; AID 651952, 2012;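 active = inhibition above the plate's mean compound inhibition plus 3 SD, computed per plate, cut at about 22% in these data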;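 note: 0% = EC80 ATP with DMSO and 100% = DMSO wells without ATP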
* hit, by the source's call; · = no result given.

SMILES	V1R ag counter	TAAR1 ag	TAAR1 antag	OXTR potentiate	OXTR agonist	TAAR1 ag confirm	Ga16 nonsel ag	TAAR1 desens	Ga16 nonsel ant
Cc1cc(OCC(=O)NNC(=S)NC(=O)c2cccs2)ccc1Cl	·	103*	65*	·	·	77*	76*	58*	54*
CCOC(=O)N[C@H](C(=O)N1CCC[C@H]1C(=O)NCCc1ccccc1Cl)c1ccccc1	·	69*	64*	·	·	85*	2	83*	6
COc1ccc2c(c1)c(C(=O)CN1CCc3ccccc3C1)c(C)n2C	0	69*	-10	-2	0	86*	1	33	1
CCOCCCn1c(=S)[nH]c2cc(C(=O)NCCc3ccccc3)ccc2c1=O	2	44*	-9	-15	1	50*	7	21	10
COc1ccc2c(COC(=O)CNS(=O)(=O)c3ccccc3)cc(=O)oc2c1	0	2	-22	-3	2	·	·	·	·
O=C(NCc1cccs1)c1cc(-c2ccccc2)on1	0	57*	40	-3	-1	28	19*	14	23*
O=C(Nc1ccncc1)Nc1cccc(F)c1	·	92*	46	·	·	104*	12*	84*	17
Cc1nn(C)cc1C(C(=O)NC1CCCCC1)N(C(=O)Cc1cccs1)c1ccc(F)cc1 (centres undefined)	1	13	5	4	-1	·	·	·	·
CC1=C(C)C(=O)N(C(C)CCc2ccccc2)C1=O (centres undefined)	-1	1	14	-1	-1	·	·	·	·
COc1ccc([N+](=O)[O-])cc1N1C(=O)c2cccc3cccc(c23)C1=O	2	1	3	-6	0	·	·	·	·
O=c1[nH]ncc(N/N=C\c2cccs2)c1Cl	0	·	·	-10	0	·	3	·	7
CCC(=O)c1cn(CC(=O)Nc2cccc(OC)c2)c2ccccc12	3	4	-20	-8	1	·	·	·	·
CCc1ccc(C(C)NC(=O)c2ccncc2)cc1 (centres undefined)	4	6	-13	-6	2	·	·	·	·
O=C(CCN1CCC(c2ccccc2)C1)c1ccc2c(c1)OCCO2 (centres undefined)	1	83*	83*	-6	1	80*	6	86*	11
CCOC(=O)C(NCCc1ccc(F)cc1)(NC(=O)CC)C(F)(F)F (centres undefined)	1	51*	18	2	-1	64*	6	10	-3
CCc1ccccc1NC(=O)N1CCc2ccccc2C1	·	80*	55*	·	·	96*	4	82*	2
C[C@@H]1CN([C@@H](C)CO)C(=O)c2cc(Br)cnc2O[C@@H]1CN(C)C(=O)c1ccc(F)cc1	·	0	5	·	·	·	·	·	·
COc1ccc(C2=NS(=O)(=O)N(C)C(C(=O)NC(C)c3ccccc3)=C2)cc1OC (centres undefined)	0	2	14	-10	1	·	·	·	·
Nc1nc(-c2ccccc2)cn1/N=C/c1ccccc1	1	61*	30	1	0	93*	5	70*	10
CC(C)C[C@@H]1COc2cc(F)ccc2S(=O)(=O)N1	·	1	-34	·	·	·	·	·	·
CCCCc1c(Cc2ccccc2)ncn1CCc1ccccc1OC	·	49*	55*	·	·	68*	7	60*	56*
Cc1ccc(CN2C(=O)N/C(=C\c3ccc(N4CCOCC4)cc3)C2=O)cc1	0	3	-19	-8	0	·	·	·	·
CC(C)C[C@@H]1COc2cccc(N3CCCCC3)c2S(=O)(=O)N1	·	-1	-2	·	·	·	·	·	·
Cn1c(-c2cnn(-c3ccccc3)c2N)n[nH]c1=S	0	2	3	-1	0	·	·	·	·
c1ccc2c(Cn3ccnc3)c[nH]c2c1	0	54*	13	3	3	71*	4	36	7
SMILES	V1R ag counter	TAAR1 ag	TAAR1 antag	OXTR potentiate	OXTR agonist	TAAR1 ag confirm	Ga16 nonsel ag	TAAR1 desens	Ga16 nonsel ant
O=C(O)COc1ccc(NC(=O)c2ccc3c(c2)C(=O)N(Cc2ccccc2)C3=O)cc1	0	2	-5	-3	0	·	·	·	·
O=C(N/N=C/c1cc([N+](=O)[O-])cc(Br)c1O)C12CC3CCC(CC(C3)C1)C2	1	50*	10	-7	2	66*	54*	23	14
O=C(NCCc1ccccc1)C(=O)NCC1OCCN1S(=O)(=O)c1cc(F)ccc1F (centres undefined)	4	52*	43	-2	4	69*	11	58*	34*
O=C(O)/C=C/C(=O)NCCc1cccc(Cl)c1	2	69*	76*	-9	0	93*	8	96*	6
COc1cccc(-c2c(C(=O)N/N=C(\C)c3ccncc3)nnn2-c2nonc2N)c1	3	14	-11	0	0	·	·	·	·
O=C(OCC(=O)N1CCN(C(=O)c2ccco2)CC1)c1cc(-c2ccc(F)cc2)nc2ccccc12	0	13	42	-2	-1	·	·	·	·
CC(=O)Nc1nc(C(=O)O)cs1	0	2	11	-8	0	·	·	·	·
CCOc1ccc(N(C(C)C(=O)N2CCCCCC2)S(C)(=O)=O)cc1 (centres undefined)	2	1	-3	3	-1	·	·	·	·
COc1ccc(C(=O)NC(=S)Nc2ccc(S(N)(=O)=O)cc2)cc1	1	0	11	-6	0	·	·	·	·
